Bioassay records (PubChem BioAssay)
In the library only some 4.8% were active in any assay of this set; here they are far more common.
NALP1 yeast inh: NALP1 inflammasome inhibitors in reconstituted yeast, colorimetric, S. cerevisiae, triplicate retest; AID 2071, 2009; inhibition, % at 10 µM; S. cerevisiae NALP1/ASC/caspase-1 growth, X-gal OD620, 72 h; 0.61% of 280,000 active; in the data active = inhibition mostly above about 24%, no sharp cut-off; inactive = mostly below about 32%
UCH37 DUB inh: inhibitors of human UCH37 deubiquitinase, primary screen, biochemical, Ub-AMC cleavage, fluorescence; purified proteasome/UCH37; AID 588478, 2011; inhibition, % (no concentration beside the values); 0.33% of 330,000 active;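 active = mean inhibition over replicate wells above about 20%, limit read from the data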;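 also: 0% = compound-free wells with enzyme and 100% = wells lacking proteasome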
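Schedule: 30 min plus 25 min, room temperature / Material: human UCH37 within purified proteasomes / Technique: AMC fluorescence intensity at 355/460 nm / Buffer or medium: pH 7.4 Tris-HCl (50 mM) with ovalbumin, ATP-MgCl2, DTT / Controls: wells without proteasome as full block, compound-free enzyme plus substrate as uninhibited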
ATG4B inhibitor: ATG4B protease inhibitors, primary screen, biochemical, fluorescence, uHTS. Cysteine protease ATG4B (Homo sapiens), Q9Y4P1. ATG4B cleavage of LC3-PLA2, NBD-HPC fluorescence, 1 h. inhibition, % at 8.33 µM. 0.51% of 340,000 active; in the data active = inhibition above about 40%
NLRP3 yeast inh: NALP3 inflammasome inhibitors in reconstituted yeast, primary screen, luminescence, uHTS. Yeast reconstituted NLRP3/ASC/caspase-1, beta-gal luminescence, 24 h. inhibition, % at 10 µM. 0.39% of 330,000 active;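 active = inhibition of 50% or more; inactive = inhibition below 50%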;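 also: plate controls were induced DMSO wells for no effect and uninduced yeast grown without galactose for full effect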
Calb FLC: C. albicans growth inhibition with fluconazole, primary screen, CaCi-2 strain, Alamar Blue fluorescence. C. albicans CaCi-2 + fluconazole, 48 h. growth inhibition, % (test concentration not listed). 0.57% of 300,000 active. AID 1979, 2009;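 active = growth inhibition above about 58% in most replicates, limit read from the data, passing the limit was not always enough; inconclusive = exactly half the replicates above a set limit; inactive = most replicates below a set limit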;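 also: all wells also contain fluconazole at 8 µg/ml as a sub-toxic cotreatment; 0% = median of DMSO wells and 100% = median of geldanamycin control wells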
ALR H2O2 inh: inhibitors of human ALR sulfhydryl oxidase, primary screen, biochemical, H2O2 detection, HRP-luminol luminescence, single point | FAD-linked sulfhydryl oxidase ALR (Homo sapiens), P55789 | purified ALR, DTT oxidation | inhibition, % (concentration not given with the values) | 3.8% of 290,000 active;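 active = mean replicate inhibition above about 79%, with every replicate also reaching it, limit read from the data; inconclusive = only one of the two criteria met; inactive = mean below limit and not every replicate reaching it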
Target sequence (P55789 whole entry, looked up): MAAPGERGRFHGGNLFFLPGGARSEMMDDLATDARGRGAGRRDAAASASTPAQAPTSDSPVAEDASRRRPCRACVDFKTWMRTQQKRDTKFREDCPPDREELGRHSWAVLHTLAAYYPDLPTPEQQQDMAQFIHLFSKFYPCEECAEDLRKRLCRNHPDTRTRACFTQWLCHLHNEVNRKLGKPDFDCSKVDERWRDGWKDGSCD
* marks the source's active call; other numbers are inactive results; ? = inconclusive; . = no result shown.

SMILES | NALP1 yeast inh | UCH37 DUB inh | ATG4B inhibitor | NLRP3 yeast inh | Calb FLC | ALR H2O2 inh
CC(=O)NCCC(=O)Nc1sc2c(c1-c1nc3ccccc3[nH]1)CCCC2 | -4 | -62 | -13 | 6 | -3 | 98*
Cc1ccc(C(=O)O/N=C/c2c(N3CCOCC3)n(C)c3ccccc23)cc1 | -4 | . | 13 | 47 | 110* | 7
COc1ccc(C(=O)NCCCCCC(=O)NN=Cc2ccco2)cc1OC | . | 4 | . | . | . | .
COc1ccc(/C=N\Nc2ccc([N+](=O)[O-])cc2)c(C(=O)O)c1OC | 11 | . | -5 | 23 | -11 | 98*
O=C(O)c1ccc2c(c1)C(=O)/C(=C/c1ccccc1)C2=O | 30 | 22* | 2 | 7 | 6 | -6
COc1ccc(-c2csc(NNC3=NCCCCC3)n2)cc1 | 11 | 6 | -10 | 1 | -19 | 8
CCOc1ccc(N=Nc2c(N)[nH][nH]c2=O)cc1 | 11 | 14 | 7 | 5 | 10 | 99*
Cc1cccc(C(=O)Oc2ccc(C=NNC(=O)Cc3ccc([N+](=O)[O-])cc3)cc2)c1 | . | 1 | . | . | . | .
CCOC(=O)NC(=O)COC(=O)CCCSc1nc2ccccc2s1 | 3 | 0 | -2 | 19 | ? | 93*
CCCN1C(=O)C2(C(C(=O)c3ccc(C)o3)=C(O)C(=O)N2CCCN2CCOCC2)c2ccccc21 (centres undefined) | -3 | 21* | -8 | 16 | ? | -2
COC(=O)c1ccc(CON=Cc2ccc(OC)cc2)o1 | . | 3 | . | . | . | .
O=C1c2ccccc2C(=O)c2c1cccc2N1CCCC1 | 22 | 8 | 34 | . | 80* | .
CC(=NN1CCN(C2c3ccccc3-c3ccccc32)CC1)c1cccnc1 | . | 5 | . | . | . | .
COc1cc(/C=C2\SC(=S)N(CC(=O)O)C2=O)ccc1OS(=O)(=O)c1ccc(C)cc1 | . | 15 | 0 | 4 | . | 89*
CC(=O)N1[C@H](Cc2ccccc2)C=C[C@]1(C)C(=O)NCc1ccc(C)o1 | 1 | 2 | -1 | 3 | 3 | -6
COC(=O)c1ccccc1OCC(=O)N1CCN(c2ccc(F)cc2)CC1 | -9 | 4 | -8 | 9 | -1 | 36
NC(=O)c1ccsc1NC(=O)c1nc(-c2ccccc2)n(-c2ccccc2)n1 | 5 | -12 | -24 | 8 | 18 | 86*
Cc1nc(C)c(C(=O)N/N=C/c2cc(Br)ccc2O)s1 | . | . | -2 | 14 | 89* | -1
CCn1c(SCC(=O)Nc2nc(C)cs2)nnc1C(NC(=O)c1ccccc1Cl)C(C)C (centres undefined) | 9 | 1 | -4 | 6 | 3 | 0
COC(=O)c1ccc(CSc2nc3c(cnn3-c3ccc(C)c(C)c3)c(=O)[nH]2)o1 | -3 | 4 | 22 | 4 | . | -1
CC(C)(C)C(=O)c1cn(CC(=O)O)c2ccccc12 | -10 | 2 | -5 | 13 | -4 | -4
COC(=O)c1ccc(COc2ccccc2C=NO)o1 | . | 1 | . | . | . | .
Cc1ccc(S(=O)(=O)NN2C(=O)/C(=C/c3cccn3C)SC2=S)cc1 | -4 | . | . | . | . | 97*
COc1cc(C=NNC(=O)NC2CCCCC2)cc(OC)c1O | . | 2 | . | . | . | .
COc1ccc(C(=O)NCC(=O)NN=C/C(C)=C/c2ccccc2)cc1OC | . | 6 | . | . | . | .
SMILES | NALP1 yeast inh | UCH37 DUB inh | ATG4B inhibitor | NLRP3 yeast inh | Calb FLC | ALR H2O2 inh
CN(C(=S)Nc1ccc(Oc2ccccc2)cc1)c1ccc(O)cc1 | 31 | 6 | 2 | . | -7 | 7
CNS(=O)(=O)c1cnccc1N1CCN(c2cccc(Cl)c2)CC1 | . | 2 | 1 | 3 | -1 | 18
Cc1cccc(NC(=O)CSCC(=O)Nc2cccc3ncccc23)c1 | . | -1 | 5 | 10 | 6 | 99*
Cc1cc(C)n(-c2ccc(F)cc2)c(=O)c1C(=O)O | 14 | 2 | 0 | -8 | -5 | -5
COc1ccc(N/N=C(\C#N)C(N)=O)cc1 | 17 | . | -2 | 7 | -1 | 98*
CCCCCCCCN1[C@@H](CC(=O)OC)c2cc(F)ccc2S1(=O)=O | . | 5 | -9 | 14 | -2 | 49
